One may read the logD as lipophilicity at a set pH, counting ionised and neutral species. High values mean higher lipophilicity, low ones lower lipophilicity.

Here are results for four compounds from ChEMBL document CHEMBL4325867, “Synthesis and biological evaluation of novel H6 analogues as drug resistance reversal agents” (Eur J Med Chem, 2019).

The structures appear in SMILES notation. The source made the active and inactive calls. The calls are words filed in the database; no cut-off is given here.

The target of series [1] is T1, ATP-dependent translocase ABCB1 (Homo sapiens, UniProt P08183). The series can be described thus: Reversal of P-gp-mediated drug resistance in human KBV cells assessed as potentiation of paclitaxel-induced cytotoxicity by measuring fold reduction in paclitaxel IC50 at 10 uM after 72 hrs by MTT assay relative to paclitaxel alone. It counts as cell-based. In short, it runs like this:
(§1)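 KBV cells cultured in RPMI-1640 with 10% heat-inactivated fetal calf serum at 37°C, 5% CO2, and used in log phase. Seeded in 96-well plates. Exposed to paclitaxel with or without modulator (5 or 10 µM) for 24, 48 or 72 h. MTT added, formazan dissolved in DMSO, OD read at 570 nm. Survival rate used to derive paclitaxel IC50. RF taken as the fold reduction of IC50 relative to paclitaxel alone.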
In general terms: Formazan colour is commonly taken as a measure of viable cells.

Series [2] deals with T1, ATP-dependent translocase ABCB1. Nature of the series: Reversal of P-gp-mediated drug resistance in human KBV cells assessed as potentiation of paclitaxel-induced cytotoxicity by measuring fold reduction in paclitaxel IC50 at 5 uM after 72 hrs by MTT assay relative to paclitaxel alone. It counts as cell-based. In short, it runs like this: as §1
Series [3] can be described thus: n-octanol/aqueous buffer solution partition coefficient, log P of the compound at pH 6.8 after 4 hrs by HPLC method. It counts as physicochemical. In short, it runs like this: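 Shake-flask partition between n-octanol and pH 6.8 buffer at a 1:1 ratio, room temperature, shaken 4 h. Compound concentration in each phase measured by HPLC.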
A short description of series [4]: Potentiation of paclitaxel-induced antitumor activity against human KBV cells xenografted in nude mouse assessed as tumor weight at […] cotreated with 30 mg/kg paclitaxel relative to control. It counts as functional. (In general: Xenograft models place foreign cells or tissue in a host animal.)
The target in series [5] is T1, ATP-dependent translocase ABCB1. The series can be described thus: Reversal of P-gp-mediated drug resistance in human KBV cells assessed as potentiation of paclitaxel-induced cytotoxicity by measuring cell survival at 5 uM after 72 hrs by MTT assay (reference value: 98 +/- 19%). It is filed as cell-based.
Series [6] shares this target. The series can be described thus: Reversal of P-gp-mediated drug resistance in human KBV cells assessed as potentiation of paclitaxel-induced cell cycle arrest by measuring accumulation at sub-G1 phase at 10 uM after 24 hrs by propidium iodide staining based flow cytometry. In short, it runs like this:
(§2)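 KBV cells plated in 6-well plates overnight, then treated for 24 h at 10 µM alongside paclitaxel. Cells fixed in 70% ethanol overnight at -20 °C, washed in PBS, and stained 30 min with PI/RNase A. Flow cytometry gave the cell-cycle distribution, with sub-G1 taken as apoptotic cells. Mean ± SD, n = 3.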
For orientation: Flow cytometry measures light scatter and fluorescence of single cells or particles in a stream.

The nature of series [7]: Solubility of the compound in water. It is filed as physicochemical. The following applies: buffer.
The target of series [8] is T1, ATP-dependent translocase ABCB1. Nature of the series: Reversal of P-gp-mediated drug resistance in human KBV cells assessed as potentiation of paclitaxel-induced cytotoxicity by measuring fold reduction in paclitaxel IC50 at 10 uM after 48 hrs by MTT assay. It counts as cell-based. In outline:
as §1

Series [9] has the same target. The series can be described thus: Reversal of P-gp-mediated drug resistance in human KBV cells assessed as potentiation of paclitaxel-induced cytotoxicity by measuring reduction in paclitaxel IC50 by MTT assay. It counts as cell-based.
Series [10] relates to Homo sapiens. Nature of the series: Potentiation of paclitaxel-induced antitumor activity against human KBV cells xenografted in Balb/c nude mouse assessed as tumor growth inhibition at 50 mg/kg, po via gavage cotreated with 30 mg/kg, ip paclitaxel. It is filed as functional, organism-based. In outline: (§3)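 Male BALB/c nude mice, 6−8 weeks old, given 5 × 10^6 KBV cells subcutaneously in the dorsal region. Randomized once tumors reached about 100-200 mm3, five per group: control, paclitaxel 30 mg/kg, test agent 50 mg/kg, or the combination. Paclitaxel given i.p. twice a week; test agent by gavage. Tumor growth measured every three days; tumors excised and weighed at the end.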

The nature of series [11]: Cytotoxicity against human KBV cells xenografted in Balb/c nude mouse assessed as tumor growth inhibition at 50 mg/kg, po via gavage. It counts as organism-based. Particulars: in vivo. In outline: as §3
Series [12] in a line: Cytotoxicity against human KBV cells assessed as cell survival at 5 uM after 72 hrs by MTT assay relative to control. Particulars: read-out: Survival. It counts as cell-based. In short, it runs like this:
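KBV cells (RPMI-1640 with 10% heat-inactivated FCS, 37 °C, 5% CO2, log-phase) were seeded in 96-well plates and exposed to compound alone at 5 µM for 72 h. MTT was added and incubated, then DMSO was added. OD was read at 570 nm and survival rate was calculated.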

Series [13] deals with T1, ATP-dependent translocase ABCB1. The series can be described thus: Inhibition of P-gp-mediated Rhodamine-123 efflux in human KBV cells assessed as Rhodamine-123 accumulation preincubated for 2 hrs followed by Rhodamine-123 addition measured after 30 mins by flow cytometry. The following applies: 0.5 h. It counts as cell-based.
For series [14] the target is unchanged. Nature of the series: Reversal of P-gp-mediated drug resistance in human KBV cells assessed as potentiation of paclitaxel-induced cytotoxicity by measuring fold reduction in paclitaxel IC50 at 5 uM after 48 hrs by MTT assay. It counts as cell-based. In short, it runs like this:
as §1

The nature of series [15]: Toxicity in Balb/c nude mouse xenografted with human KBV cells at 50 mg/kg, po via gavage cotreated with 30 mg/kg, ip paclitaxel. It counts as organism-based. Particulars: in vivo.
Series [16] deals with T1, ATP-dependent translocase ABCB1. The series can be described thus: Reversal of P-gp-mediated drug resistance in human KBV cells assessed as potentiation of paclitaxel-induced cell cycle arrest by measuring accumulation at G2/M phase at 10 uM after 24 hrs by propidium iodide staining based flow cytometry. In outline: as §2
For series [17] the target is unchanged. Nature of the series: Reversal of P-gp-mediated drug resistance in human KBV cells assessed as potentiation of paclitaxel-induced cytotoxicity by measuring fold reduction in paclitaxel IC50 at 10 uM after 24 hrs by MTT assay. It counts as cell-based. In outline: as §1
For series [18] the target is unchanged. Nature of the series: Reversal of P-gp-mediated drug resistance in human KBV cells assessed as potentiation of paclitaxel-induced cytotoxicity by measuring fold reduction in paclitaxel IC50 at 5 uM after 24 hrs by MTT assay. It is filed as cell-based. In outline: as §1

T1 sequence (P08183 whole entry): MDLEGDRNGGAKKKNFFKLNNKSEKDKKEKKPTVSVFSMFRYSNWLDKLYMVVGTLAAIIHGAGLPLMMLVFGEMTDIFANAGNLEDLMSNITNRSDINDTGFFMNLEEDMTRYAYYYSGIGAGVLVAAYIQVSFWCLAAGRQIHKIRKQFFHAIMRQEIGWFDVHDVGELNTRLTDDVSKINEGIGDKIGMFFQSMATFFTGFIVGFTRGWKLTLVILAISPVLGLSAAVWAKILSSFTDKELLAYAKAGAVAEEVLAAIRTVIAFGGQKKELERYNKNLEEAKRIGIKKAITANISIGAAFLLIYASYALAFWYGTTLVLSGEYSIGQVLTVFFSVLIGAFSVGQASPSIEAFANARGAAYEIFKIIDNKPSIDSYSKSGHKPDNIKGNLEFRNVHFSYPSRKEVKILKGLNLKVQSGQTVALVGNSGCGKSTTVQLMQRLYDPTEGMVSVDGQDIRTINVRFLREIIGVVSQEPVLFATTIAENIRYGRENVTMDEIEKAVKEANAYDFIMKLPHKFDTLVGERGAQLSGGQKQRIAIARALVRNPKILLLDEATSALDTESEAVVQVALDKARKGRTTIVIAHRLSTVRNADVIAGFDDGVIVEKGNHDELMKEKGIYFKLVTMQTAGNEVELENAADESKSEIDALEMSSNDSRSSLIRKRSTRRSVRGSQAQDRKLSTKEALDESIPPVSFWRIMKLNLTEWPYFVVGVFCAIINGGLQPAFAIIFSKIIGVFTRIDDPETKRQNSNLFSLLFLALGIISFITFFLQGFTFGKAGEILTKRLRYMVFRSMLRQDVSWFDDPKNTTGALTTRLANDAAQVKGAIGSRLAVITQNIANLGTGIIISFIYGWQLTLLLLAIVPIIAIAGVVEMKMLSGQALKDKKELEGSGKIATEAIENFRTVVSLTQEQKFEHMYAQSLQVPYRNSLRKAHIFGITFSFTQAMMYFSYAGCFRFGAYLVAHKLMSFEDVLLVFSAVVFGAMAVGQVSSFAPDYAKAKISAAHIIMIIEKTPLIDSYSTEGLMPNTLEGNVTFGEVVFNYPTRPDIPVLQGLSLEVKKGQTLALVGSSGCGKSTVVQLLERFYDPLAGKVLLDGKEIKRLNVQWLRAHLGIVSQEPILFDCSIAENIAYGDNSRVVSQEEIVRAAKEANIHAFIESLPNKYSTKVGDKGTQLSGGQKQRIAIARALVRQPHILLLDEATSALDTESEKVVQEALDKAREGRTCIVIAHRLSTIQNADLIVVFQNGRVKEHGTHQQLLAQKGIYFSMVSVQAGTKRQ

As for `Cl.Cl.Cl.O[C@@H](COc1cccc2ncccc12)CN1CCN([C@@H]2c3ccccc3[C@@H]3[C@H](c4ccccc42)C3(F)F)CC1` [ZOSUQUIDAR TRIHYDROCHLORIDE], the “fold change (FC)” value came out at 114.11 in series [1] and 32.5 in [2].
On to `CC1(C)CC[C@]2(C(=O)OCc3ccccc3)CC[C@]3(C)C(=CC[C@@H]4[C@@]5(C)Cc6nccnc6[C@@](C)(CO)[C@@H]5CC[C@]43C)[C@@H]2C1`, for which the logD at 4 h in series [3] is -0.54. For the same compound, in [4], the Activity amounted to 42%. For the same compound, in series [5], the Survival amounted to 18%.
As to `CN(C)CCCOC(=O)[C@]12CCC(C)(C)C[C@H]1C1=CC[C@@H]3[C@@]4(C)Cc5nccnc5[C@@](C)(CO)[C@@H]4CC[C@@]3(C)[C@]1(C)CC2`, the Activity entry in series [6] was “Active”; in [9], “Dose-dependent effect and Tde”; in series [15], “Non-Toxic”; in series [16], “Active”. Also, the solubility result in series [7] is on record as “Soluble”. Further, the “fold change (FC)” value is 81.11 in series [8]; 250.77 in series [1]; 65.92 in series [14]; 109.79 in [17]; 77.1 in [18]; 32.5 in series [2]. Moreover, the logD at 4 h in series [3] was -1.25. Also, in [10], the TGI result is “Active”. The TGI result in series [11] was “Non-Toxic”. For the same compound, in series [12], the viability at 72 h, 5 µM is 97%. In addition, the “inhibition (INH)” value in series [13] is “Dose-dependent effect”. Also, in series [5], the Survival was found to be 10%.
As for `COc1cc2c(cc1OC)CN(CCc1ccc(NC(=O)c3cc(OC)c(OC)cc3NC(=O)c3cnc4ccccc4c3)cc1)CC2`, the “fold change (FC)” value in [1] worked out at 89.41; in series [2], 75.95.
